Test results reported in ChEMBL document CHEMBL1122251, “4-(Aminoalkyl)-7-hydroxy-2(3H)-indolones, a novel class of potent presynaptic dopamine receptor agonists” (J Med Chem, 1983).

What was measured:
[1] = test system: Canis familiaris; test: Tested in vivo for change in maximal arterial pressure (MAP) in dog after intravenous dose of 30 mg/kg; format: functional, Canis lupus familiaris, Artery
[2] = biological target: Dopamine receptor; test: Tested in vitro for dopamine agonist activity in rabbit ear artery after at a dose of 3 mg/kg; format: functional, Oryctolagus cuniculus
Outline: (§1)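 Isolated perfused rabbit ear artery preparation, used to assess activation of presynaptic dopamine receptors.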

[3] = test system: Canis familiaris; test: Tested in vivo for change in heart rate(HR) in dog after intravenous dose of 3 mg/kg; format: functional, Canis lupus familiaris
[4] = test system: Canis familiaris; test: Tested in vivo for change in maximal arterial pressure (MAP) in dog after intravenous dose of 30 (ug/kg)/min
[5] = test system: Canis familiaris; test: Tested in vivo for change in maximal arterial pressure (MAP) in dog after intravenous dose of 30 ug/kg; format: functional, Canis lupus familiaris, Artery
Outline: (§2)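 Mean arterial blood pressure was recorded in dogs (N = 2) given the hydrobromide salt by intravenous infusion, dosed as (μg/kg)/min. Values are percent change from the control reading taken just before infusion. The minimum change counted as significant (p < 0.05) was ±5.2%.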

[6] = test system: Canis familiaris; test: Tested in vivo for change in heart rate (HR) in dog after intravenous dose of 300 ug/kg; format: functional, Canis lupus familiaris
[7] = test system: Canis familiaris; test: Tested in vivo for change in maximal arterial pressure (MAP) in dog after intravenous dose of 3 ug/kg; format: functional, Canis lupus familiaris, Artery; outline: as §2
[8] = biological target: Dopamine receptor; test: Tested in vitro for dopamine agonist activity in rabbit ear artery after at a dose of 3 ug/kg; format: functional, tissue-based, Oryctolagus cuniculus; outline: as §1
[9] = test system: Canis familiaris; test: Tested in vivo for change in maximal arterial pressure (MAP) in dog after intravenous dose of 300 ug/kg; format: functional, Canis lupus familiaris, Artery; outline: as §2
[10] = test system: Canis familiaris; test: Tested in vivo for change in heart rate (HR) in dog after intravenous dose of 3 ug/kg; format: functional, Canis lupus familiaris
[11] = test system: Canis familiaris; test: Tested in vivo for change in heart rate (HR) in dog after intravenous dose of 30 ug/kg; format: functional, Canis lupus familiaris
[12] = biological target: Dopamine receptor; test: Tested in vitro for dopamine agonist activity in rabbit ear artery after at a dose of 0.3 mg/kg; format: functional, Oryctolagus cuniculus; parameters: dose 0.3 mg/kg
[13] = test system: Canis familiaris; test: Tested in vivo for change in heart rate (HR) in dog after intravenous dose of 30 (ug/kg)/min

`CCCN(CCC)CCc1ccc(O)c(O)c1` was tested, and the Change [1] was -17.7%, the EC50 [2] was 0.08 µM and the Change [3] was 1.5%. It also gave a Change [4] of -21.9%.
`NCCc1ccc(O)c2c1CC(=O)N2` was tested, and the Change [5] was -16.1%, the Change [6] was -15.8% and the Change [7] was -10.6%. The EC50 [8] was 0.116 µM, the Change [9] was 62.6% and the Change [10] was -2.9%. For the same molecule, the Change [11] was -2.9%.
With `C=CCN1CCc2c(cc(O)c(O)c2Cl)C(c2ccc(O)cc2)C1` (stereo unspecified) the EC50 [12] was 0.122 µM.
In the case of `CCCN(CCC)CCc1ccc(O)c2c1CC(=O)N2` [SKF-89124A], the Change [13] is reported as -6.9%, the Change [1] is reported as 28.4% and the EC50 [12] is reported as 0.0018 µM. The Change [4] was 28.4%.
